# Tested on: U2OS
# Assay: Multiplex assay against U2OS
# Type: toxicity, cell-based
# Settings: human
# How it was run: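 With compound added, live cells were imaged on a CQ1 microscope at 37°C and 5% CO2; staining with Hoechst33342, BioTracker Green Microtubule Cytoskeleton Dye, MitoTracker Red and Annexin V Alexa Fluor 680 had been done at seeding. The CellPathfinder machine-learning gating scheme split cells into Hoechst high-intensity objects or normal cells, normal cells into healthy, pyknosed or fragmented nuclei, and pyknosed cells into mitotic or apoptotic. The tubulin, mitochondrial-mass and membrane-permeability phenotypes are per cents of healthy-nucleus cells.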
# [1] = 12 h, 1 µM, compound concentration 1 uM, replicate 1
# [2] = 12 h, 1 µM, compound concentration 1 uM, replicate 2
# [3] = 12 h, 10 µM, compound concentration 10 uM, replicate 1
# [4] = 12 h, 10 µM, compound concentration 10 uM, replicate 2
# [5] = 24 h, 1 µM, compound concentration 1 uM, replicate 1
# [6] = 24 h, 1 µM, compound concentration 1 uM, replicate 2
# [7] = 24 h, 10 µM, compound concentration 10 uM, replicate 1
# [8] = 24 h, 10 µM, compound concentration 10 uM, replicate 2
# [9] = 48 h, 1 µM, compound concentration 1 uM, replicate 1
# [10] = 48 h, 1 µM, compound concentration 1 uM, replicate 2
# [11] = 48 h, 10 µM, compound concentration 10 uM, replicate 1
# [12] = 48 h, 10 µM, compound concentration 10 uM, replicate 2
compound,measurement,setting,value
O=C(Cc1ccc(-c2ccc(OCCN3CCOCC3)cc2)cn1)NCc1ccccc1 [TIRBANIBULIN],Population Apoptotic (%),[1],52%
same,Population Fragmented Nuclei (%),[1],10%
same,Population Healthy Nuclei (%),[1],76%
same,Population Hoechst High Intensity Objects (%),[1],7%
same,Population Membrane Permeable-Phenotype (%),[1],8%
same,Population Mitochondria Different-Phenotype (%),[1],20%
same,Population Mitotic Cells (%),[1],47%
same,Population Normal (%),[1],92%
same,Population Pyknosed Nuclei (%),[1],12%
same,Population Tubulin-Different-Phenotype (%),[1],19%
same,Total Cell Count,[1],172
same,Population Apoptotic (%),[2],0%
same,Population Fragmented Nuclei (%),[2],5%
same,Population Healthy Nuclei (%),[2],90%
same,Population Hoechst High Intensity Objects (%),[2],12%
same,Population Membrane Permeable-Phenotype (%),[2],9%
same,Population Mitochondria Different-Phenotype (%),[2],21%
same,Population Mitotic Cells (%),[2],100%
same,Population Normal (%),[2],87%
same,Population Pyknosed Nuclei (%),[2],4%
same,Population Tubulin-Different-Phenotype (%),[2],12%
same,Total Cell Count,[2],108
same,Population Apoptotic (%),[3],21%
same,Population Fragmented Nuclei (%),[3],10%
same,Population Healthy Nuclei (%),[3],72%
same,Population Hoechst High Intensity Objects (%),[3],10%
same,Population Membrane Permeable-Phenotype (%),[3],8%
same,Population Mitochondria Different-Phenotype (%),[3],16%
same,Population Mitotic Cells (%),[3],78%
same,Population Normal (%),[3],89%
same,Population Pyknosed Nuclei (%),[3],16%
same,Population Tubulin-Different-Phenotype (%),[3],10%
same,Total Cell Count,[3],169
same,Population Apoptotic (%),[4],50%
same,Population Fragmented Nuclei (%),[4],13%
same,Population Healthy Nuclei (%),[4],78%
same,Population Membrane Permeable-Phenotype (%),[4],4%
same,Population Mitochondria Different-Phenotype (%),[4],19%
same,Population Mitotic Cells (%),[4],50%
same,Population Pyknosed Nuclei (%),[4],7%
same,Population Tubulin-Different-Phenotype (%),[4],12%
same,Total Cell Count,[4],81
same,Population Apoptotic (%),[5],34%
same,Population Fragmented Nuclei (%),[5],20%
same,Population Healthy Nuclei (%),[5],50%
same,Population Hoechst High Intensity Objects (%),[5],8%
same,Population Membrane Permeable-Phenotype (%),[5],9%
same,Population Mitochondria Different-Phenotype (%),[5],35%
same,Population Mitotic Cells (%),[5],65%
same,Population Normal (%),[5],91%
same,Population Pyknosed Nuclei (%),[5],29%
same,Population Tubulin-Different-Phenotype (%),[5],21%
same,Total Cell Count,[5],227
same,Population Apoptotic (%),[6],61%
same,Population Fragmented Nuclei (%),[6],16%
same,Population Healthy Nuclei (%),[6],66%
same,Population Hoechst High Intensity Objects (%),[6],9%
same,Population Membrane Permeable-Phenotype (%),[6],6%
same,Population Mitochondria Different-Phenotype (%),[6],44%
same,Population Mitotic Cells (%),[6],38%
same,Population Normal (%),[6],90%
same,Population Pyknosed Nuclei (%),[6],17%
same,Population Tubulin-Different-Phenotype (%),[6],10%
same,Total Cell Count,[6],155
same,Population Apoptotic (%),[7],34%
same,Population Fragmented Nuclei (%),[7],15%
same,Population Healthy Nuclei (%),[7],64%
same,Population Hoechst High Intensity Objects (%),[7],8%
same,Population Membrane Permeable-Phenotype (%),[7],8%
same,Population Mitochondria Different-Phenotype (%),[7],46%
same,Population Mitotic Cells (%),[7],65%
same,Population Normal (%),[7],91%
same,Population Pyknosed Nuclei (%),[7],20%
same,Population Tubulin-Different-Phenotype (%),[7],11%
same,Total Cell Count,[7],160
same,Population Apoptotic (%),[8],66%
same,Population Fragmented Nuclei (%),[8],19%
same,Population Healthy Nuclei (%),[8],57%
same,Population Hoechst High Intensity Objects (%),[8],10%
same,Population Membrane Permeable-Phenotype (%),[8],10%
same,Population Mitochondria Different-Phenotype (%),[8],40%
same,Population Mitotic Cells (%),[8],33%
same,Population Normal (%),[8],89%
same,Population Pyknosed Nuclei (%),[8],23%
same,Population Tubulin-Different-Phenotype (%),[8],13%
same,Total Cell Count,[8],82
same,Population Apoptotic (%),[9],67%
same,Population Fragmented Nuclei (%),[9],24%
same,Population Healthy Nuclei (%),[9],40%
same,Population Hoechst High Intensity Objects (%),[9],9%
same,Population Membrane Permeable-Phenotype (%),[9],7%
same,Population Mitochondria Different-Phenotype (%),[9],39%
same,Population Mitotic Cells (%),[9],32%
same,Population Normal (%),[9],90%
same,Population Pyknosed Nuclei (%),[9],35%
same,Population Tubulin-Different-Phenotype (%),[9],25%
same,Total Cell Count,[9],340
same,Population Apoptotic (%),[10],75%
same,Population Fragmented Nuclei (%),[10],22%
same,Population Healthy Nuclei (%),[10],45%
same,Population Hoechst High Intensity Objects (%),[10],11%
same,Population Membrane Permeable-Phenotype (%),[10],29%
same,Population Mitochondria Different-Phenotype (%),[10],64%
same,Population Mitotic Cells (%),[10],25%
same,Population Normal (%),[10],88%
same,Population Pyknosed Nuclei (%),[10],32%
same,Population Tubulin-Different-Phenotype (%),[10],35%
same,Total Cell Count,[10],239
same,Population Apoptotic (%),[11],64%
same,Population Fragmented Nuclei (%),[11],24%
same,Population Healthy Nuclei (%),[11],32%
same,Population Hoechst High Intensity Objects (%),[11],10%
same,Population Membrane Permeable-Phenotype (%),[11],15%
same,Population Mitochondria Different-Phenotype (%),[11],63%
same,Population Mitotic Cells (%),[11],35%
same,Population Normal (%),[11],89%
same,Population Pyknosed Nuclei (%),[11],43%
same,Population Tubulin-Different-Phenotype (%),[11],22%
same,Total Cell Count,[11],174
same,Population Apoptotic (%),[12],70%
same,Population Fragmented Nuclei (%),[12],23%
same,Population Healthy Nuclei (%),[12],45%
same,Population Hoechst High Intensity Objects (%),[12],11%
same,Population Membrane Permeable-Phenotype (%),[12],44%
same,Population Mitochondria Different-Phenotype (%),[12],68%
same,Population Mitotic Cells (%),[12],29%
same,Population Normal (%),[12],88%
same,Population Pyknosed Nuclei (%),[12],30%
same,Population Tubulin-Different-Phenotype (%),[12],36%
same,Total Cell Count,[12],85
Cn1nc(C(F)(F)F)cc1-c1cnc(N2CCc3cc(S(=O)(=O)Nc4c(F)cc(Cl)cc4F)cc(N4CCCC4=O)c32)nc1 [TP-020],Population Apoptotic (%),[1],27%
same,Population Fragmented Nuclei (%),[1],4%
same,Population Healthy Nuclei (%),[1],88%
same,Population Hoechst High Intensity Objects (%),[1],4%
same,Population Membrane Permeable-Phenotype (%),[1],17%
same,Population Mitochondria Different-Phenotype (%),[1],18%
same,Population Mitotic Cells (%),[1],72%
same,Population Normal (%),[1],95%
same,Population Pyknosed Nuclei (%),[1],6%
same,Population Tubulin-Different-Phenotype (%),[1],10%
same,Total Cell Count,[1],139
same,Population Apoptotic (%),[2],0%
same,Population Fragmented Nuclei (%),[2],14%
same,Population Healthy Nuclei (%),[2],79%
same,Population Hoechst High Intensity Objects (%),[2],15%
same,Population Membrane Permeable-Phenotype (%),[2],15%
same,Population Mitochondria Different-Phenotype (%),[2],15%
same,Population Mitotic Cells (%),[2],100%
same,Population Normal (%),[2],84%
same,Population Pyknosed Nuclei (%),[2],5%
same,Population Tubulin-Different-Phenotype (%),[2],15%
same,Total Cell Count,[2],134
same,Population Apoptotic (%),[3],50%
same,Population Fragmented Nuclei (%),[3],3%
same,Population Healthy Nuclei (%),[3],93%
same,Population Hoechst High Intensity Objects (%),[3],4%
same,Population Membrane Permeable-Phenotype (%),[3],11%
same,Population Mitochondria Different-Phenotype (%),[3],23%
same,Population Mitotic Cells (%),[3],50%
same,Population Normal (%),[3],95%
same,Population Pyknosed Nuclei (%),[3],3%
same,Population Tubulin-Different-Phenotype (%),[3],22%
same,Total Cell Count,[3],196
same,Population Apoptotic (%),[4],16%
same,Population Fragmented Nuclei (%),[4],8%
same,Population Healthy Nuclei (%),[4],81%
same,Population Hoechst High Intensity Objects (%),[4],5%
same,Population Membrane Permeable-Phenotype (%),[4],10%
same,Population Mitochondria Different-Phenotype (%),[4],31%
same,Population Mitotic Cells (%),[4],83%
same,Population Normal (%),[4],94%
same,Population Pyknosed Nuclei (%),[4],9%
same,Population Tubulin-Different-Phenotype (%),[4],26%
same,Total Cell Count,[4],133
same,Population Apoptotic (%),[5],20%
same,Population Fragmented Nuclei (%),[5],2%
same,Population Healthy Nuclei (%),[5],90%
same,Population Hoechst High Intensity Objects (%),[5],2%
same,Population Membrane Permeable-Phenotype (%),[5],12%
same,Population Mitochondria Different-Phenotype (%),[5],10%
same,Population Mitotic Cells (%),[5],80%
same,Population Normal (%),[5],97%
same,Population Pyknosed Nuclei (%),[5],7%
same,Population Tubulin-Different-Phenotype (%),[5],16%
same,Total Cell Count,[5],196
same,Population Apoptotic (%),[6],42%
same,Population Fragmented Nuclei (%),[6],12%
same,Population Healthy Nuclei (%),[6],81%
same,Population Hoechst High Intensity Objects (%),[6],5%
same,Population Membrane Permeable-Phenotype (%),[6],13%
same,Population Mitochondria Different-Phenotype (%),[6],23%
same,Population Mitotic Cells (%),[6],57%
same,Population Normal (%),[6],94%
same,Population Pyknosed Nuclei (%),[6],5%
same,Population Tubulin-Different-Phenotype (%),[6],11%
same,Total Cell Count,[6],163
same,Population Apoptotic (%),[7],9%
same,Population Fragmented Nuclei (%),[7],3%
same,Population Healthy Nuclei (%),[7],91%
same,Population Hoechst High Intensity Objects (%),[7],1%
same,Population Membrane Permeable-Phenotype (%),[7],6%
same,Population Mitochondria Different-Phenotype (%),[7],19%
same,Population Mitotic Cells (%),[7],90%
same,Population Normal (%),[7],98%
same,Population Tubulin-Different-Phenotype (%),[7],29%
same,Total Cell Count,[7],268
same,Population Apoptotic (%),[8],50%
same,Population Fragmented Nuclei (%),[8],6%
same,Population Healthy Nuclei (%),[8],88%
same,Population Hoechst High Intensity Objects (%),[8],7%
same,Population Membrane Permeable-Phenotype (%),[8],9%
same,Population Mitochondria Different-Phenotype (%),[8],45%
same,Population Mitotic Cells (%),[8],50%
same,Population Normal (%),[8],92%
same,Population Pyknosed Nuclei (%),[8],5%
same,Population Tubulin-Different-Phenotype (%),[8],25%
same,Total Cell Count,[8],175

# Source: ChEMBL document CHEMBL4689842, “EUbOPEN Chemogenomics Library wave 1” (2021)
